How the values were obtained:
Hepatitis C virus = assay: Antiviral activity against HCV Con1 in eplicon cells after 3 days by RT-PCR analysis; format: functional, organism-based, Hepacivirus hominis; details: isolate Con1, 72 h
Procedure, shortened: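 HCV 1b-Con1 replicon cells seeded at 5000 cells/well one day before treatment; inhibitor in DMSO added as 10 serial twofold dilutions in duplicate (final 0.5% DMSO, 5% FBS). Harvested 3 days post dosing; replicon RNA quantified by real-time RT-PCR (Taqman), GAPDH RNA as endogenous control; EC50 calculated.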

[1] = Irreversible inhibition of HCV1b NS5B delta21 polymerase by radiolabeled nucleotide incorporation assay; set-up: species or system Hepatitis C virus subtype 1b
[2] = Ratio of drug uptake in brain to plasma of Sprague-Dawley rat at 10 mg/kg, po; format: ADME, organism-based; set-up: dose 10 mg/kg, route oral; details: read-out: BPR
Procedure, shortened: (§1)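 Crystalline sodium salt given orally at 10 mg/kg to fasted male Sprague Dawley rats. Liver and brain uptake were measured and reported as the mean tissue-to-plasma ratio.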

[3] = Volume of distribution at steady state in beagle dog; format: ADME, organism-based, Canis lupus familiaris; details: in vivo, read-out: Vdss
Procedure, shortened: (§2)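 The compound was given as a crystalline sodium salt. Pharmacokinetics were studied in Sprague Dawley rats, Cynomolgus monkeys and Beagle dogs after oral (PO) and IV dosing. Oral exposure was read as AUC, and the oral dose was 3 mpk in monkeys and dogs. Volume of distribution was taken at steady state.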

[4] = AUC in Sprague-Dawley rat at 10 mg/kg, po; format: ADME, organism-based; set-up: dose 10 mg/kg, route oral; details: plasma
Procedure, shortened: (§3)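 Given orally as crystalline sodium salt; plasma AUC determined in Sprague Dawley rats (10 mpk), Cynomolgus monkeys (3 mpk) or Beagle dogs (3 mpk).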

[5] = Oral bioavailability in cynomolgus monkey at 3 mg/kg; format: ADME, organism-based, Macaca fascicularis; details: in vivo; procedure, shortened: as §2
[6] = Clearance in cynomolgus monkey; format: ADME, organism-based, Macaca fascicularis; details: in vivo
[7] = Half life in iv dosed beagle dog; format: ADME, organism-based, Canis lupus familiaris; details: in vivo
[8] = Oral bioavailability in beagle dog at 3 mg/kg; format: ADME, organism-based, Canis lupus familiaris; details: in vivo; procedure, shortened: as §2
[9] = Oral bioavailability in Sprague-Dawley rat at 10 mg/kg; format: ADME, organism-based; details: in vivo
[10] = AUC in cynomolgus monkey at 3 mg/kg, po; format: ADME, organism-based, Macaca fascicularis; set-up: dose 3 mg/kg, route oral; details: plasma; procedure, shortened: as §3
[11] = Plasma protein binding in cynomolgus monkey; format: ADME, cell-free, Macaca fascicularis; details: read-out: PPB (converted)
[12] = Volume of distribution at steady state in Sprague-Dawley rat; format: ADME, organism-based; details: in vivo, read-out: Vdss; procedure, shortened: as §2
[13] = Volume of distribution at steady state in cynomolgus monkey; format: ADME, organism-based, Macaca fascicularis; details: in vivo, read-out: Vdss; procedure, shortened: as §2
[14] = AUC in beagle dog at 3 mg/kg, po; format: ADME, organism-based, Canis lupus familiaris; set-up: dose 3 mg/kg, route oral; details: plasma; procedure, shortened: as §3
[15] = Plasma protein binding in beagle dog; format: ADME, cell-free, Canis lupus familiaris; details: read-out: PPB (converted)
[16] = Clearance in Sprague-Dawley rat; format: ADME, organism-based; details: in vivo
[17] = Half life in iv dosed cynomolgus monkey; format: ADME, organism-based, Macaca fascicularis; details: in vivo
[18] = Plasma protein binding in Sprague-Dawley rat; format: ADME, cell-free; details: read-out: PPB (converted)
[19] = Clearance in beagle dog; format: ADME, organism-based, Canis lupus familiaris; details: in vivo
[20] = Half life in iv dosed Sprague-Dawley rat; format: ADME, organism-based; details: in vivo
[21] = Plasma protein binding in human; format: ADME, cell-free; details: read-out: PPB (converted)
[22] = Ratio of drug uptake in liver to plasma of Sprague-Dawley rat at 10 mg/kg, po; format: ADME, organism-based; set-up: dose 10 mg/kg, route oral; procedure, shortened: as §1

Compound `Cc1cc2c(-c3ccc[nH]c3=O)c(C(=O)O)n(Cc3cc(F)cnc3Cl)c2cc1F` has an EC50 (Hepatitis C virus) of 1000 nM and an IC50 [1] of 12 nM.
With `Cc1cc2c(-c3ccc[nH]c3=O)c(C(=O)[O-])n(Cc3cc4ccccc4nc3Cl)c2cc1F.[Na+]` the Kp [2] was less than 0.01, the Vd [3] was 1.7 L/kg and the AUC [4] was 35 µM·h. The bioavailability [5] was 38%, the clearance [6] was 3.5 mL/min/kg and the half-life [7] was 2 h. The bioavailability [8] was 38%, the bioavailability [9] was 14% and the AUC [10] was 11.5 µM·h. For the same compound, the fraction unbound [11] was 0.005, the Vd [12] was 0.3 L/kg and the Vd [13] was 1.2 L/kg. The AUC [14] was 3.2 µM·h, the fraction unbound [15] was 0.004 and the clearance [16] was 1.5 mL/min/kg. For the same compound, the half-life [17] was 5 h, the fraction unbound [18] was 0.002 and the clearance [19] was 13 mL/min/kg. The half-life [20] was 7 h, the fraction unbound [21] was 0.003 and the Kp [22] was 0.4.
